Assay results as given in ChEMBL document CHEMBL4229410, “Facile construction of fused benzimidazole-isoquinolinones that induce cell-cycle arrest and apoptosis in colorectal cancer cells” (Bioorg Med Chem, 2018).
pKd: −log10 of the molar value. The source made the active and inactive calls. No cut-off for these calls is given here.

Assays:
SW-620 [1] = experiment: Upregulation of p53 expression in human SW620 cells after 48 hrs by Western blot analysis; type: functional, cell-based
[2] = target: Insulin-like growth factor 1 receptor (Homo sapiens, UniProt P08069); experiment: Binding affinity to human IGF1R (L972 to D1294 residues) expressed in bacterial expression system by KINOMEscan assay
[3] = target: Ribosomal protein S6 kinase alpha-3 (Homo sapiens, UniProt P51812); experiment: Binding affinity to human N-terminal RSK2 kinase domain 1 (M1 to D394 residues) expressed in mammalian expression system by KINOMEscan assay
[4] = target: Bone morphogenetic protein receptor type-2 (Homo sapiens) (UniProt Q13873); experiment: Inhibition of human BMPR2 (R179 to Q526 residues) expressed in mammalian expression system assessed as residual activity at 5 uM by KINOMEscan assay relative to control
Insulin receptor = Insulin receptor (Homo sapiens, UniProt P06213); experiment: Inhibition of human INSR (P997 to E1318 residues) expressed in mammalian expression system assessed as residual activity at 5 uM by KINOMEscan assay relative to control
SW-620 [5] = experiment: Antiproliferative activity against human SW620 cells after 48 hrs by BrdU/DAPI staining based immunofluorescence assay; type: functional, cell-based
Procedure, shortened: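 Cells seeded at 20,000 per well after reaching 80% confluence; exposed 48 h to 0, 25, 50, 75 μM, then 10 μM BrdU for 2 h. Paraformaldehyde fixation, 2 M HCl 30 min, 10% goat serum block, anti-BrdU primary overnight at 4 °C, secondary 120 min at room temperature, DAPI 300 nM. Fluorescence microscopy; percent BrdU-positive nuclei, mean ± SD of three independent experiments.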

[6] = target: Proto-oncogene tyrosine-protein kinase receptor Ret (Homo sapiens, UniProt P07949); experiment: Inhibition of human RET (E713 to D1014 residues) expressed in bacterial expression system assessed as residual activity at 5 uM by KINOMEscan assay relative to control
Sequence of Proto-oncogene tyrosine-protein kinase receptor Ret (P07949 whole entry, the tested form may be a part): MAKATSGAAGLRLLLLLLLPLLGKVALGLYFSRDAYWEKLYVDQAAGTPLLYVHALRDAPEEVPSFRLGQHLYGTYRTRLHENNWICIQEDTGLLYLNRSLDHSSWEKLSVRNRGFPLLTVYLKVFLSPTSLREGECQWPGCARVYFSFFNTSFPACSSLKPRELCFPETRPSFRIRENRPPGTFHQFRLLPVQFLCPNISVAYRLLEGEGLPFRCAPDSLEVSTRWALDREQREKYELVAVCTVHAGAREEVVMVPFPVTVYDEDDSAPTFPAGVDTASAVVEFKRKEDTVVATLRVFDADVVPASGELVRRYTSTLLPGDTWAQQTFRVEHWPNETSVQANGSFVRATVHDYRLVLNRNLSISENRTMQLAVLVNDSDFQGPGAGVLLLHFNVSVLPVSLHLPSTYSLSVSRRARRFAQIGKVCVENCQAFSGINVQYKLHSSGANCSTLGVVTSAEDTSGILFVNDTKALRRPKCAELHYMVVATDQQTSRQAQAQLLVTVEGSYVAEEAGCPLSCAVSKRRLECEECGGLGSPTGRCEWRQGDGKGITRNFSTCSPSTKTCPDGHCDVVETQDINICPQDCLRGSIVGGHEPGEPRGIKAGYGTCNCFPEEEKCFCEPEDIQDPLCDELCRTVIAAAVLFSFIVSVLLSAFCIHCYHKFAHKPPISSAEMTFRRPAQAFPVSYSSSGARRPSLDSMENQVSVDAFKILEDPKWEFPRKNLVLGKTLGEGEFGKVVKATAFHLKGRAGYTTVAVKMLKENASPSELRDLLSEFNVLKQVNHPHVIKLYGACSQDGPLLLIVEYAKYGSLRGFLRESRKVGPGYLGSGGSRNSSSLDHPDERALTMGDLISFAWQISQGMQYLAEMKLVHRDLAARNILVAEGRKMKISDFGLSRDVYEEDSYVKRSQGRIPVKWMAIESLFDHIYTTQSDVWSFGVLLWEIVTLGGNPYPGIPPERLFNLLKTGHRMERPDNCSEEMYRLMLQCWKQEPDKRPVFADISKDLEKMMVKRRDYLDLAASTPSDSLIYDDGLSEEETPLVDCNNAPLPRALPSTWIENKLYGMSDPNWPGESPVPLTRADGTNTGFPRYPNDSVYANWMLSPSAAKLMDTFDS

[7] = target: cAMP-dependent protein kinase catalytic subunit alpha (Homo sapiens, UniProt P17612); experiment: Inhibition of human PKACalpha (G10 to F351 residues) expressed in bacterial expression system assessed as residual activity at 5 uM by KINOMEscan assay relative to control
SW-620 [8] = experiment: Induction of apoptosis in human SW620 cells assessed as live cells at 25 uM after 48 hrs by Annexin-V-FITC/propidium iodide staining based flow cytometry (reference value: 97.5%); type: functional
SW-620 [9] = experiment: Induction of apoptosis in human SW620 cells assessed as necrotic cells at 25 uM after 48 hrs by Annexin-V-FITC/propidium iodide staining based flow cytometry (reference value: 0.9%); type: functional
[10] = target: Serine/threonine-protein kinase PLK1 (Homo sapiens, UniProt P53350); experiment: Inhibition of human PLK1 (A33 to F325 residues) expressed in mammalian expression system assessed as residual activity at 5 uM by KINOMEscan assay relative to control
[11] = target: Macrophage colony-stimulating factor 1 receptor (Homo sapiens, UniProt P07333); experiment: Binding affinity to human CSF1R (I564 to S939 residues) expressed in bacterial expression system by KINOMEscan assay
SW-620 [12] = experiment: Cell cycle arrest in human SW620 cells assessed as accumulation at S-phase at 75 uM after 48 hrs by propidium iodide staining based flow cytometry (reference value: 43.72%); type: functional
SW-620 [13] = experiment: Induction of apoptosis in human SW620 cells after 48 hrs by Annexin-V-FITC/propidium iodide staining based flow cytometry; type: functional, cell-based
HT-29 [14] = experiment: Down regulation of cyclin-B1 expression in human HT-29 cells after 48 hrs by Western blot analysis; type: functional, cell-based
Procedure, shortened: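 HT29 or SW620 cells were treated at 0, 25, 50 and 75 μM for 48 h and lysed in RIPA with protease and phosphatase inhibitors. Protein was quantified by BCA. 50 μg lysate was run on 8–15% SDS-PAGE and transferred to PVDF. Blocking was 5% BSA/TBST for 2 h; primary antibodies were applied overnight at 4 °C, then HRP secondary 1 h at room temperature.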

[15] = target: Aurora kinase A (Homo sapiens) (UniProt O14965); experiment: Inhibition of human AURKA (E122 to K401 residues) expressed in mammalian expression system assessed as residual activity at 5 uM by KINOMEscan assay relative to control
[16] = target: Mitogen-activated protein kinase 3 (Homo sapiens, UniProt P27361); experiment: Inhibition of full length human ERK1 (M1 to P379 residues) expressed in bacterial expression system assessed as residual activity at 5 uM by KINOMEscan assay relative to control
[17] = target: RAF proto-oncogene serine/threonine-protein kinase (Homo sapiens, UniProt P04049); experiment: Binding affinity to human RAF1 (I330 to T640 residues) expressed in bacterial expression system by KINOMEscan assay
[18] = target: Phosphatidylinositol 4-phosphate 3-kinase C2 domain-containing subunit beta (Homo sapiens, UniProt O00750); experiment: Inhibition of human PIK3C2B (M1 to L1634 residues) expressed in mammalian expression system assessed as residual activity at 5 uM by KINOMEscan assay relative to control
Sequence of Phosphatidylinositol 4-phosphate 3-kinase C2 domain-containing subunit beta (O00750 whole entry, the tested form may be a part): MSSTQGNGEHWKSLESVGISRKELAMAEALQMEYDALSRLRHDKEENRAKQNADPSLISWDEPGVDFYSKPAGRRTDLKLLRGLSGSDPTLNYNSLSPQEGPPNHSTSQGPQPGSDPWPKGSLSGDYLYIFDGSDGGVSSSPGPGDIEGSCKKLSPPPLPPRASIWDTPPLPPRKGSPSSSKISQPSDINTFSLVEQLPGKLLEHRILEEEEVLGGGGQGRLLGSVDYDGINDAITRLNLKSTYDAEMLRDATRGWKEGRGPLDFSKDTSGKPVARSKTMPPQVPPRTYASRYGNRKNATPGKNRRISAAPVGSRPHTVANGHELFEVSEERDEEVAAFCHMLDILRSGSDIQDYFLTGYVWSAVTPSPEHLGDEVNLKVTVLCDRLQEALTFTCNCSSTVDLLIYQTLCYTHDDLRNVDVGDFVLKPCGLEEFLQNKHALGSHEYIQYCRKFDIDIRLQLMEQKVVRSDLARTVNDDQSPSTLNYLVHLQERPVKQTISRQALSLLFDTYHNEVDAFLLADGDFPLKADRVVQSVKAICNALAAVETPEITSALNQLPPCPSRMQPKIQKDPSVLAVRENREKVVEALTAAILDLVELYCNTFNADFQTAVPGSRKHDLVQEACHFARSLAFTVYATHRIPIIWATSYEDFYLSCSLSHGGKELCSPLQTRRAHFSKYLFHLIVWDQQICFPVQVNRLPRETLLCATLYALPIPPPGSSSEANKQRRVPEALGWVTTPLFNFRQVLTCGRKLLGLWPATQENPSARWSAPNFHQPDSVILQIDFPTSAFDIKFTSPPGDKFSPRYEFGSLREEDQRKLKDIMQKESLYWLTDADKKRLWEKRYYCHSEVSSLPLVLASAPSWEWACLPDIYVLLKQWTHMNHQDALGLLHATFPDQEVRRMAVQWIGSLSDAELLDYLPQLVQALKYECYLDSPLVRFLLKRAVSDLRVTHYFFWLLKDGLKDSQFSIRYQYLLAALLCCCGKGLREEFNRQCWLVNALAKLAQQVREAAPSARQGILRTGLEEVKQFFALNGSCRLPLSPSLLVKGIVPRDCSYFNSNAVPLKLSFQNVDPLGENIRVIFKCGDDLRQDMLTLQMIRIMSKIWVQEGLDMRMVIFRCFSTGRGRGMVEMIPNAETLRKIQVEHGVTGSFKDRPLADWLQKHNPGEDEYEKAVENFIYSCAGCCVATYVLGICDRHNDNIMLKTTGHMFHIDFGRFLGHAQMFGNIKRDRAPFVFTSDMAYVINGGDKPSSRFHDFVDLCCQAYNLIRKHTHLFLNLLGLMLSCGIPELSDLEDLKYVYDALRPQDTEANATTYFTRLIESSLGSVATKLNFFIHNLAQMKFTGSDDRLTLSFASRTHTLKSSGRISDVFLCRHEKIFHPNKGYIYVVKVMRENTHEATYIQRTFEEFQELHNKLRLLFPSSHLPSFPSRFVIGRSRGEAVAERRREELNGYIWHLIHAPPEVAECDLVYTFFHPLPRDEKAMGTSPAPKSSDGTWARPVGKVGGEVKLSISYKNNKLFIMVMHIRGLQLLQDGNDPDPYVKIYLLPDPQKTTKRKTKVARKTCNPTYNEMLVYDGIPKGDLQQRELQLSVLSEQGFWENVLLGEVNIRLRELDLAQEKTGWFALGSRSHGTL

SW-620 [19] = experiment: Induction of apoptosis in human SW620 cells assessed as early apoptotic cells at 25 uM after 48 hrs by Annexin-V-FITC/propidium iodide staining based flow cytometry (reference value: 0.4%); type: functional
SW-620 [20] = experiment: Induction of apoptosis in human SW620 cells assessed as necrotic cells at 50 uM after 48 hrs by Annexin-V-FITC/propidium iodide staining based flow cytometry (reference value: 0.9%); type: functional
[21] = target: Mitogen-activated protein kinase 8 (Homo sapiens, UniProt P45983); experiment: Binding affinity to full length human JNK1 (M1 to Q384 residues) expressed in mammalian expression system by KINOMEscan assay
[22] = target: NUAK family SNF1-like kinase 2 (Homo sapiens, UniProt Q9H093); experiment: Binding affinity to human SNARK (P22 to A333 residues) expressed in mammalian expression system by KINOMEscan assay
HT-29 [23] = experiment: Induction of apoptosis in human HT-29 cells assessed as early apoptotic cells at 50 uM after 48 hrs by Annexin-V-FITC/propidium iodide staining based flow cytometry (reference value: 1%); type: functional
Aurora kinase B = Aurora kinase B (Homo sapiens, UniProt Q96GD4); experiment: Inhibition of human AURKB (D25 to A303 residues) expressed in mammalian expression system assessed as residual activity at 5 uM by KINOMEscan assay relative to control
[24] = target: Tyrosine-protein kinase ABL1 (Homo sapiens, UniProt P00519); experiment: Inhibition of human non-phosphorylated ABL1 (S229 to K512 residues) expressed in mammalian expression system assessed as residual activity at 5 uM by KINOMEscan assay relative to control
Sequence of Tyrosine-protein kinase ABL1 (P00519 whole entry, the tested form may be a part): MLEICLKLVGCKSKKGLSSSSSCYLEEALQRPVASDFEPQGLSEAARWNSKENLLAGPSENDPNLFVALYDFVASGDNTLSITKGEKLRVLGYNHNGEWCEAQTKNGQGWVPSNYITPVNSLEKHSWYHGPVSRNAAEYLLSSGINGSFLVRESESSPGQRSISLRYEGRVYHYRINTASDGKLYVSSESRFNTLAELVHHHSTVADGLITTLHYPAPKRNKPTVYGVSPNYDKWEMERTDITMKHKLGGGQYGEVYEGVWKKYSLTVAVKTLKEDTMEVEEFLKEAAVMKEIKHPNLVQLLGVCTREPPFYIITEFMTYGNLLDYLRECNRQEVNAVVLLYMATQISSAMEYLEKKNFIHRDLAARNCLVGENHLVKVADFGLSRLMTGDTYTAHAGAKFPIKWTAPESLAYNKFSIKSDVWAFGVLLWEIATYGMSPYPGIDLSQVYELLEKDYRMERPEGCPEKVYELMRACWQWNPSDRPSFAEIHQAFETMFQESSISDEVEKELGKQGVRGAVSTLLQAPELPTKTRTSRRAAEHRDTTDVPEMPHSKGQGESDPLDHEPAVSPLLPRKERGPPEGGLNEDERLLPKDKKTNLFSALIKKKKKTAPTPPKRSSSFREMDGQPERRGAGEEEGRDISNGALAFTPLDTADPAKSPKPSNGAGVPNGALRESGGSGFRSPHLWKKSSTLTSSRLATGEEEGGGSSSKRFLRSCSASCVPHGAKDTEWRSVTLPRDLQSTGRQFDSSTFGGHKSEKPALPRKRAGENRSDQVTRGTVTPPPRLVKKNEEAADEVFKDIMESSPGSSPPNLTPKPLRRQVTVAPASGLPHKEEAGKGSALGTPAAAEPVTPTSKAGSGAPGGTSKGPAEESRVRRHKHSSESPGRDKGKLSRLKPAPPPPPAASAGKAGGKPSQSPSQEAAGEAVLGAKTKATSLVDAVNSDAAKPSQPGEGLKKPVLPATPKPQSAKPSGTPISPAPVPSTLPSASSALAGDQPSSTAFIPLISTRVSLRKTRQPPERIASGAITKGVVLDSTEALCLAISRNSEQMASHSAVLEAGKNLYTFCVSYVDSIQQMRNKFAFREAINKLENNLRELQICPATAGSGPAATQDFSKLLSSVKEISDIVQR

HT-29 [25] = experiment: Inhibition of colony formation in human HT-29 cells assessed as reduction in colony size at 25 to 75 uM treated for 48 hrs followed by compound washout and measured after 14 hrs by crystal violet staining based assay; type: functional, cell-based
[26] = target: Phosphatidylinositol 4,5-bisphosphate 3-kinase catalytic subunit gamma isoform (Homo sapiens, UniProt P48736); experiment: Binding affinity to human PIK3CG (S144 to A1102 residues) expressed in mammalian expression system by KINOMEscan assay
Sequence of Phosphatidylinositol 4,5-bisphosphate 3-kinase catalytic subunit gamma isoform (P48736 whole entry, the tested form may be a part, canonical isoform): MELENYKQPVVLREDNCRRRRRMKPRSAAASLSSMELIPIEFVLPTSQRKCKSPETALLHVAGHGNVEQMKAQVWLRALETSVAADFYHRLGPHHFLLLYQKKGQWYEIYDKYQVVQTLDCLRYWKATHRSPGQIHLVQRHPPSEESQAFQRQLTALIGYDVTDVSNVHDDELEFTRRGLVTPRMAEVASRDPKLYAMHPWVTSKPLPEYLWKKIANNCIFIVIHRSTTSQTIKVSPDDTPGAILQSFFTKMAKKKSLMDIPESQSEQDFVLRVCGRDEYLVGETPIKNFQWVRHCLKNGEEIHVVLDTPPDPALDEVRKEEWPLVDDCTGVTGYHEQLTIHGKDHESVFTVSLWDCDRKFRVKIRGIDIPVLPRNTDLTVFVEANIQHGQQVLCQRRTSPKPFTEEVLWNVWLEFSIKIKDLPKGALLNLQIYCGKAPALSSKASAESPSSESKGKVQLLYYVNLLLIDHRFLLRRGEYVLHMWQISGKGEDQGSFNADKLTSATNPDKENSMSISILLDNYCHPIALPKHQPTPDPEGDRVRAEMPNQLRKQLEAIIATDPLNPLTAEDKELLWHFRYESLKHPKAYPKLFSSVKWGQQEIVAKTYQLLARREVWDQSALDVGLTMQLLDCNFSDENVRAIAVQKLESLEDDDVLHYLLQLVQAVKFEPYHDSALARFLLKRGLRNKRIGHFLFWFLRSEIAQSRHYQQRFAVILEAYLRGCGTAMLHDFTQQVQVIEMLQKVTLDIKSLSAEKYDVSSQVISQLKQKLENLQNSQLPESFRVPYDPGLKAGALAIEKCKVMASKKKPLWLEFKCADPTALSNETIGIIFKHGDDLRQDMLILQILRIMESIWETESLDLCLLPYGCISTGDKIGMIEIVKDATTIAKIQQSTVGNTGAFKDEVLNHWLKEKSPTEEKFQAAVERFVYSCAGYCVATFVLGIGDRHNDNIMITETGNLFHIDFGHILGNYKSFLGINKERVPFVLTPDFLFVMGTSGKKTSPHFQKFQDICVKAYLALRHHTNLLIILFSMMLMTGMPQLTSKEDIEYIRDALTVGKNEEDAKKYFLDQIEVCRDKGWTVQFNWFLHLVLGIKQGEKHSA

CC(C)CN(C(=O)c1cccnc1)c1c2ccccc2c(=O)n2c1[nH]c1ccccc12
Activity (SW-620 [1]): Dose-dependent effect
pKd [2]: ≤ 5.30
pKd [3]: ≤ 5.30
Activity [4]: 100%
Activity (Insulin receptor): 100%
Activity (SW-620 [5]): Dose-dependent effect
Activity [6]: 100%
Activity [7]: 88%
Activity (SW-620 [8]): 92.1%
Activity (SW-620 [9]): 3.1%
Activity [10]: 100%
pKd [11]: ≤ 5.30
Activity (SW-620 [12]): 38.82%
Activity (SW-620 [13]): Dose-dependent effect
Activity (HT-29 [14]): Dose-dependent effect
Activity [15]: 100%
Activity [16]: 82%
pKd [17]: ≤ 5.30
Activity [18]: 97%
Activity (SW-620 [19]): 0.7%
Activity (SW-620 [20]): 5.5%
pKd [21]: ≤ 5.30
pKd [22]: ≤ 5.30
Activity (HT-29 [23]): 1.7%
Activity (Aurora kinase B): 92%
Activity [24]: 65%
inhibition (HT-29 [25]): Active
pKd [26]: ≤ 5.30
